Values after ≈ are worked out from the molar mass of the structure shown. Active and inactive are the calls of the source. No cut-off for these calls is given here.

The test system of assay [1] is Streptococcus gordonii. In words: Antimicrobial activity against […] and streptomycin-resistant Streptococcus gordonii Tol1 harboring Tol1 mutation in ptsI after 24 hrs by macrodilution assay. The format is functional. Particulars: Tol1, 24 h. In outline: (§1)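 MIC by standard broth macrodilution; streptococci grown at 37°C in BHI broth without aeration.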
Assay [2] has as its system Streptococcus gordonii. Kind of assay: Antimicrobial activity against wild type streptomycin-susceptible Streptococcus gordonii assessed as bacterial count at 2 ug/ml after 24 hrs by macrodilution method. The format is functional. In outline:
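Time-kill assay: exponentially growing cultures in BHI broth at 37°C without aeration. Penicillin G was added at 2 μg/ml when OD600 reached 0.2 (about 1 × 10^8 CFU/ml). Viable counts were taken on agar plates, and the result is the loss of log10 CFU/ml after 24 h of exposure.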

The test system of assay [3] is Streptococcus gordonii. Kind of assay: Antimicrobial activity against wild type streptomycin-susceptible Streptococcus gordonii after 24 hrs by macrodilution method. The format is functional. In outline: as §1
Assay [4] relates to Streptococcus gordonii. In words: Antimicrobial activity against wild type streptomycin-susceptible Streptococcus gordonii harboring P483R mutation in ptsI assessed as bacterial count at 2 ug/ml after 24 hrs by macrodilution technique.
Assay [5] concerns Streptococcus gordonii. Kind of assay: Antimicrobial activity against […] and streptomycin-resistant Streptococcus gordonii Tol1 harboring Tol1 mutation in ptsI assessed as bacterial count at 2 ug/ml after 24 hrs by macrodilution assay. The format is functional.
For assay [6], the system named is Streptococcus gordonii. Kind of assay: Antimicrobial activity against erythromycin- and streptomycin-resistant Streptococcus gordonii Tol1 harboring R483P mutation in ptsI assessed as bacterial count at 2 ug/ml after 24 hrs by macrodilution technique. The format is functional.
For assay [7], the system named is Streptococcus gordonii. Kind of assay: Antimicrobial activity against wild type streptomycin-susceptible Streptococcus gordonii harboring […] mutation in ptsI assessed as decrease in [14C]glucose uptake at 2 ug/ml after 60 mins by liquid scintillation counting. The format is functional, organism-based. In outline: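 Cells grown in BHI to OD550 ca 0.3, exposed to 2 μg/ml penicillin for 20, 40 or 60 min, washed in PBS-5 mM MgCl2, preincubated 10 min at 35°C; uptake started with [14C]glucose (600 dpm/nmol), aliquots diluted in cold stopping buffer, filtered on glass fibre, counted by liquid scintillation; 4°C high-dilution adsorption control.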

Assay [8] has as its system Streptococcus gordonii. In words: Antimicrobial activity against erythromycin- and streptomycin-resistant Streptococcus gordonii Tol1 harboring R483P mutation in ptsI infected in Wistar rat assessed as protection against bacterial infection at 300000 U/kg, sc administered 16 hrs after infection every 12 hrs for 2 days measured within 3 days post last dose. The format is functional, organism-based.

For assay [9], the system named is Streptococcus gordonii. In words: Antimicrobial activity against wild type streptomycin-susceptible Streptococcus gordonii harboring […] mutation in ptsI infected in Wistar rat assessed as decrease in bacterial infection at 300000 U/kg, sc administered 16 hrs after infection every 12 hrs for 2 days measured within 3 days post last dose. The format is functional, organism-based.

The subject of assay [10] is Streptococcus gordonii. Kind of assay: Antimicrobial activity against […] and streptomycin-resistant Streptococcus gordonii Tol1 harboring Tol1 mutation infected in Wistar rat assessed as protection against bacterial infection at 300000 U/kg, sc administered 16 hrs after infection every 12 hrs for 2 days measured within 3 days post last dose. The format is functional, organism-based.

For assay [11], the system named is Streptococcus gordonii. In words: Antimicrobial activity against wild type streptomycin-susceptible Streptococcus gordonii assessed as decrease in [14C]glucose uptake at 2 ug/ml after 60 mins by liquid scintillation counting. The format is functional, organism-based. In outline:
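Cells were grown in BHI to OD550 of about 0.3, then exposed to penicillin at 2 μg/ml for 20, 40 or 60 min. They were washed in PBS-5 mM MgCl2, concentrated, and preincubated for 10 min at 35°C. Uptake was started with 20 mM stock [14C]glucose (600 dpm/nmol). Timed aliquots went into cold stop buffer, were filtered on glass fiber, and were counted by scintillation. A 4°C high-dilution sample corrected for nonspecific binding.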

Assay [12] deals with Streptococcus gordonii. Kind of assay: Antimicrobial activity against wild type streptomycin-susceptible Streptococcus gordonii infected in Wistar rat assessed as decrease in bacterial infection at 300000 U/kg, sc administered 16 hrs after infection every 12 hrs for 2 days measured within 3 days post last dose. The format is functional, organism-based. In outline: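 Female Wistar rats carried sterile aortic vegetations. After 24 h they were challenged i.v. with 10^7 CFU of exponential-phase streptococci in 0.5 ml saline. From 16 h post-inoculation, procaine penicillin 300,000 U/kg was given s.c. every 12 h for 2 days. Untreated controls were killed at therapy onset, and treated rats 12 h after the trough of the last dose. Vegetations were weighed and plated for CFU.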

As to `C[C@@H](O)[C@H]1C(=O)N2C(C(=O)O)=C(SCCNC=N)C[C@H]12` [IMIPENEM ANHYDROUS], the MIC against Streptococcus gordonii [1] and against Streptococcus gordonii [3] was 4 ng/mL (≈ 0.0134 µM) each time. Also, the Activity with Streptococcus gordonii [2] is listed as 6.1 log10CFU/ml; in the assay with Streptococcus gordonii [4], 2.1 log10CFU/ml; with Streptococcus gordonii [5] it was 2 log10CFU/ml; in the assay on Streptococcus gordonii [6] it was 5.3 log10CFU/ml.
Turning to `CC1(C)S[C@@H]2[C@H](NC(=O)Cc3ccccc3)C(=O)N2[C@H]1C(=O)O` [PENICILLIN G], the inhibition result in the assay on Streptococcus gordonii [7], in the assay on Streptococcus gordonii [11] and in the assay with Streptococcus gordonii [12] was “Active” each time. In addition, the MIC with Streptococcus gordonii [1] and against Streptococcus gordonii [3] was 8 ng/mL (≈ 0.0239 µM) each time. The Activity in the assay on Streptococcus gordonii [2] was determined as 4.5 log10CFU/ml; with Streptococcus gordonii [4], 0.7 log10CFU/ml; with Streptococcus gordonii [5], 0.6 log10CFU/ml; with Streptococcus gordonii [6], 3.9 log10CFU/ml. Further, the outcome with Streptococcus gordonii [8] was Active. Moreover, the inhibition result with Streptococcus gordonii [9] and in the assay on Streptococcus gordonii [10] was “inactive” in each case.

Usually MIC stands for the lowest concentration found to suppress growth.

For the origin of these results see ChEMBL document CHEMBL1212757, “A single mutation in enzyme I of the sugar phosphotransferase system confers penicillin tolerance to Streptococcus gordonii” (2010).
